We go through twelve compounds from ChEMBL document CHEMBL1142008, “Discovery and investigation of a novel class of thiophene-derived antagonists of the human glucagon receptor” (Bioorg Med Chem Lett, 2005).

The target of series [1] is T1, Glucagon receptor (Homo sapiens, UniProt P47871). Briefly: Inhibitory concentration towards binding of [125I]glucagon to the human glucagon receptor expressed in CHO cells. The format is cell-based.
Series [2] addresses T1, Glucagon receptor. The series is described as follows: Percent inhibition of glucagon induced cAMP accumulation in human glucagon receptor transfected CHO cells at a compound concentration of 10 uM. The format is functional, cell-based. The essentials: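 Functional antagonism in CHO cells transfected with human glucagon receptor. Read-out is inhibition of glucagon-induced cAMP accumulation. Reported as IC50, or as percent inhibition at 10 µM compound. Mean of at least two experiments, SD <50% of mean.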

Series [3] addresses T1, Glucagon receptor. Briefly: Inhibition of glucagon induced cAMP accumulation in human glucagon receptor transfected CHO cells. The format is functional, cell-based. The essentials: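 Functional antagonism in CHO cells transfected with human glucagon receptor. Read-out is inhibition of glucagon-induced cAMP accumulation. Mean of at least two experiments, SD <50% of mean.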

A short description of series [4]: Maximum plasma concentration measured in mouse after peroral administration of 2 mg/kg. The format is ADME, organism-based. More on the design: dose 2 mg/kg, route oral. The following applies: po. The essentials: (§1)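 Mouse PK, n = 3 mice per route. Dosed both IV and PO: 1.0 mg/kg IV / 2.0 mg/kg PO for one compound, 5.0 mg/kg IV / 10.0 mg/kg PO for others. Plasma clearance, Vdss, t1/2, Cmax, dose-normalized oral AUC and F% derived.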

Series [5] can be described thus: Maximum plasma concentration measured in mouse after intravenous administration of 1 mg/kg. More on the design: dose 1 mg/kg, route intravenous. The class given is ADME, organism-based. The essentials: as §1
Series [6] in a line: Half life measured in mouse after intravenous administration of 1 mg/kg. The format is ADME, organism-based. More on the design: dose 1 mg/kg, route intravenous. The following applies: in vivo. The essentials:
as §1

Series [7] is described as follows: Plasma clearance measured in mouse after peroral administration of 2 mg/kg; n = 3. The class given is ADME, organism-based. More on the design: dose 2 mg/kg, route oral. The following applies: in vivo, po. The essentials: as §1
Series [8] can be described thus: Plasma clearance measured in mouse after intravenous administration of 1 mg/kg; n = 3. The class given is ADME, organism-based. The following applies: in vivo. More on the design: dose 1 mg/kg, route intravenous. The essentials: as §1
Series [9] can be described thus: Steady state volume distribution measured in mouse after peroral administration of 2 mg/kg. The format is ADME, organism-based. More on the design: dose 2 mg/kg, route oral. The following applies: in vivo, po. The essentials: as §1
Series [10] is described as follows: Steady state volume distribution measured in mouse after intravenous administration of 1 mg/kg. The class given is ADME, organism-based. More on the design: dose 1 mg/kg, route intravenous. The following applies: in vivo, read-out: Vdss. The essentials: as §1
Series [11] in a line: Oral bioavailability in mouse (dose 2 mg/kg). The format is ADME, organism-based. The settings on record: in vivo. The essentials:
as §1

Series [12] is described as follows: Bioavailability in mouse (dose 1 mg/kg i.v.). The class given is ADME, organism-based. The settings on record: in vivo, iv. The essentials: as §1
Series [13] is described as follows: Half life measured in mouse after peroral administration of 2 mg/kg. The class given is ADME, organism-based. More on the design: dose 2 mg/kg, route oral. The following applies: in vivo, po. The essentials: as §1
A short description of series [14]: Maximum plasma concentration measured in mouse after oral administration of 2 mg/kg.

T1 sequence (P47871 whole entry): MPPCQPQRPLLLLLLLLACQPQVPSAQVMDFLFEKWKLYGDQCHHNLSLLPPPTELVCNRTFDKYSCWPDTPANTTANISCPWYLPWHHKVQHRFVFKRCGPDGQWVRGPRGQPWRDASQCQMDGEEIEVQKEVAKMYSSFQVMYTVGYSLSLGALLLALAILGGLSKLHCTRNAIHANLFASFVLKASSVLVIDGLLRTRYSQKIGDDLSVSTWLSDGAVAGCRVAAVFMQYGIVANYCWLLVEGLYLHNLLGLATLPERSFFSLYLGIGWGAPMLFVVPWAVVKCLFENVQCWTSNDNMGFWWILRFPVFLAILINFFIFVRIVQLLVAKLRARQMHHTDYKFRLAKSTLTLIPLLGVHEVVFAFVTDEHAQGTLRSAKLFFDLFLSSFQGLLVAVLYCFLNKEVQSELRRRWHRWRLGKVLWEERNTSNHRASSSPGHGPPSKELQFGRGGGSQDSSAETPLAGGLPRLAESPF

`CCC(CC)C(=O)Nc1sc2c(c1C(N)=O)CCC(C(C)(C)CC)C2` (stereo unspecified) yielded a half-inhibitory concentration (IC50) on Glucagon receptor [1] of 870 nM. The same compound returned an inhibition against Glucagon receptor [2] of 38%.

In the case of `CCC(CC)C(=O)Nc1sc2c(c1C#N)CCC(N(C)C1CCCc3ccccc31)C2` (single isomer, unassigned; form 1), the figures for the IC50 at Glucagon receptor [1] and against Glucagon receptor [3] were 139 nM and 158 nM, respectively.

In the case of `CCC(CC)C(=O)Nc1sc2c(c1C#N)CCC(N(C)C1CCCc3ccccc31)C2` (single isomer, unassigned; form 2), the IC50 on Glucagon receptor [1] was 118 nM; on Glucagon receptor [3], 59 nM.

Compound `CCC(CC)C(=O)Nc1sc(-c2nnc(CC(C)C)o2)c(C)c1C#N` displayed an IC50 at Glucagon receptor [1] of 3210 nM.

Regarding `CCC(CC)C(=O)Nc1sc(-c2nc(CC(C)C)no2)c(C)c1C#N`, the IC50 on Glucagon receptor [1] was 368 nM; against Glucagon receptor [3] it was 185 nM. For the same compound, the peak concentration (Cmax) in series [4] and in series [5] was 800 nM throughout. In addition, the half-life in [6] and in series [13] was 2.7 h throughout. Also, the Clp in series [7] and in series [8] was 84 mL/min/kg in each case. The compound also registered a Vdss in series [9] of 16 L/kg. The Vd in series [10] turned out to be 16 L/kg. For the same compound, the bioavailability in [11] and in [12] was 39% each time.

Take `CCC(CC)C(=O)Nc1sc(C(=O)N(Cc2ccc(Cl)cc2Cl)C(C)C)c(C)c1C#N`: the IC50 on Glucagon receptor [1] was determined as 153 nM; on Glucagon receptor [3], 41 nM.

In the case of `CCC(CC)C(=O)Nc1sc2c(c1C#N)CCC(C(C)(C)CC)C2` (stereo unspecified), the figures for the concentration for half-maximal inhibition (IC50) on Glucagon receptor [1] and on Glucagon receptor [3] were 181 nM and 129 nM, respectively.

On Glucagon receptor [1], `CCC(C)(C)C1CCc2c(sc(NC(=O)c3ccc(Br)cc3)c2C#N)C1` (stereo unspecified) gave an IC50 greater than 20000 nM.

In the case of `CCC(CC)C(=O)Nc1sc2c(c1C#N)CCC(N(C)Cc1ccc(Cl)cc1Cl)C2` (stereo unspecified), the IC50 on Glucagon receptor [1] came out at 92 nM; at Glucagon receptor [3], 63 nM. For the same compound, the Cmax in [4] and in [14] was 80 nM each time. Moreover, the half-life in [6] and in series [13] was 1.9 h in each case. Moreover, the Clp in series [7] and in series [8] was 50 mL/min/kg throughout. This compound returned a Vdss in [9] of 3.4 L/kg. Also, in series [10], the Vd came out at 3.4 L/kg. In addition, the bioavailability in series [11] and in [12] was 9.2% throughout.

Compound `CCC(CC)C(=O)Nc1sc2c(c1C#N)CCC(N(C)Cc1ccccc1)C2` (stereo unspecified) gave an IC50 on Glucagon receptor [1] of 3820 nM.

Consider `CCC(CC)C(=O)Nc1sc2c(c1C#N)CCC(N(Cc1ccc(Cl)cc1Cl)C(C)C)C2` (stereo unspecified), for which the IC50 on Glucagon receptor [1] is 129 nM; at Glucagon receptor [3], 59 nM.

In the case of `CCC(CC)C(=O)Nc1sc(-c2nc(Cc3ccc(Cl)cc3Cl)no2)c(C)c1C#N`, the IC50 at Glucagon receptor [1] was 89 nM; against Glucagon receptor [3], 34 nM. Moreover, the maximum concentration (Cmax) in series [4] and in series [5] was 800 nM throughout. The half-life in [6] and in series [13] was 5.1 h in each case. Further, the Clp in [7] and in series [8] was 23 mL/min/kg throughout. For the same compound, the Vdss in series [9] stood at 8.7 L/kg. Besides, the Vd in series [10] turned out to be 8.7 L/kg. Moreover, the bioavailability in [11] and in series [12] was 36% each time.
